Data from ChEMBL document CHEMBL4049422, “Discovery of Novel Indazole Derivatives as Orally Available β3-Adrenergic Receptor Agonists Lacking Off-Target-Based Cardiovascular Side Effects” (J Med Chem, 2017).
In brackets after ≈: the same amount, converted by molar mass.

Columns and labels:
Rattus norvegicus [1] = experiment: Cardiotoxicity in Sprague-Dawley rat assessed as increase in heart beat rate at 3 mg/kg, iv after 30 mins (reference value: 1.8 +/- 0.9%); type: toxicity, organism-based; details: in vivo, 0.5 h
[2] = Membrane permeability in MDCK cells at 50 uM after 60 mins by LC-MS/MS analysis; type: ADME, cell-based, Canis lupus familiaris; details: dog, read-out: permeability
CYP1A2 = target: T1, CYP1A2 (Homo sapiens, UniProt P05177); experiment: Inhibition of CYP1A2 (unknown origin) at 10 uM relative to control; type: ADME
T1 sequence (P05177 whole entry): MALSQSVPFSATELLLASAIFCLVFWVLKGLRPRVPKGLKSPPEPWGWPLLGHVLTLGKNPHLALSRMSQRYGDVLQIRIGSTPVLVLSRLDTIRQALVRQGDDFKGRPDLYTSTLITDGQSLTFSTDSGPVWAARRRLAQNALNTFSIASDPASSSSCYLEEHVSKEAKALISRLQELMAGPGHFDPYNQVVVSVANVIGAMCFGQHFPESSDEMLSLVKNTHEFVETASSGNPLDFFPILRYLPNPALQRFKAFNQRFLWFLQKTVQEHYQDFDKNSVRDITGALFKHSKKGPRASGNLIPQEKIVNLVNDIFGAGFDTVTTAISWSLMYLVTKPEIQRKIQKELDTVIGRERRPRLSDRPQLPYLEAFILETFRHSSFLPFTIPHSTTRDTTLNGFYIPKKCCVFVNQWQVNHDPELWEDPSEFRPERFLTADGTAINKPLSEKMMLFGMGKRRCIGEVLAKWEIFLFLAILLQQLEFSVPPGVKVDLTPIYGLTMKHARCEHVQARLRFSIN

[3] = Solubility of the compound at pH 1.2 buffer solution after 18 hrs by HPLC analysis; type: physicochemical
[4] = Intrinsic clearance in Sprague-Dawley rat liver microsomes at 0.5 uM in presence of NADPH by LC-MS/MS analysis; type: ADME, microsome
Summary of the method: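 Pooled male Sprague-Dawley rat liver microsomes (0.5 mg/mL final) in 100 mM Tris-HCl pH 7.4 with NADPH-regenerating mix plus UDP-GA, test compound 0.5 µM, 20 min at 37 °C. Acetonitrile stop, LC-MS/MS. CLint,u is scaled with 44.8 mg protein/g liver and 40.0 g liver/kg, and corrected by fu from ultracentrifugation (160,000g, 16 h, 37 °C).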

[5] = target: Beta-3 adrenergic receptor (Homo sapiens, UniProt P13945); experiment: Agonist activity at recombinant human beta3 adrenergic receptor expressed in CHO cells assessed as accumulation of cyclic AMP after 30 mins; type: cell-based
[6] = target: T2, Alpha-1B adrenergic receptor (Homo sapiens, UniProt P35368); experiment: Agonist activity at recombinant human alpha1B adrenergic receptor expressed in HEK293 cells after 6 hrs by NFAT-luciferase reporter gene assay; type: cell-based
T2 sequence (P35368 whole entry): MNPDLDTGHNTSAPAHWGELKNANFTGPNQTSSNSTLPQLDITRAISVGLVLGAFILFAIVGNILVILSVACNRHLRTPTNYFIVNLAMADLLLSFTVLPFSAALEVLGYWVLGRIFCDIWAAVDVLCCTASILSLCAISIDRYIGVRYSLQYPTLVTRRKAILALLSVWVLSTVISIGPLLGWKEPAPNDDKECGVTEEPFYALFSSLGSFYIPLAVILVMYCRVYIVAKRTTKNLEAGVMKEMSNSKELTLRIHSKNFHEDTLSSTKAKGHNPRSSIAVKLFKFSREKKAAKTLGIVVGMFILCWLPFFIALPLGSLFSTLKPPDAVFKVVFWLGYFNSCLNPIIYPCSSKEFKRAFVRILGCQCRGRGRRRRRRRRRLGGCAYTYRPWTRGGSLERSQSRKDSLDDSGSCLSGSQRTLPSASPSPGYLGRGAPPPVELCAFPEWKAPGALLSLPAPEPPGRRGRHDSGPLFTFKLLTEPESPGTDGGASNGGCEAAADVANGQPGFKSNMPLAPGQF

[7] = Solubility of the compound at pH 6.8 buffer solution after 18 hrs by HPLC analysis; type: physicochemical
[8] = target: Beta-2 adrenergic receptor (Homo sapiens, UniProt P07550); experiment: Intrinsic activity at recombinant human beta2 adrenergic receptor assessed as accumulation of cyclic AMP after 30 mins relative to isoproterenol
Rattus norvegicus [9] = experiment: Cardiotoxicity in Sprague-Dawley rat assessed as decrease in heart beat rate at 3 mg/kg, iv after 30 mins (reference value: 4.5 +/- 0.8%); type: toxicity, organism-based; set-up: scale not given: the % may be the effect or the level left; details: in vivo, 0.5 h
[10] = target: T3, Alpha-1D adrenergic receptor (Homo sapiens, UniProt P25100); experiment: Agonist activity at recombinant human alpha1D adrenergic receptor expressed in HEK293 cells after 6 hrs by NFAT-luciferase reporter gene assay; type: cell-based
T3 sequence (P25100 whole entry): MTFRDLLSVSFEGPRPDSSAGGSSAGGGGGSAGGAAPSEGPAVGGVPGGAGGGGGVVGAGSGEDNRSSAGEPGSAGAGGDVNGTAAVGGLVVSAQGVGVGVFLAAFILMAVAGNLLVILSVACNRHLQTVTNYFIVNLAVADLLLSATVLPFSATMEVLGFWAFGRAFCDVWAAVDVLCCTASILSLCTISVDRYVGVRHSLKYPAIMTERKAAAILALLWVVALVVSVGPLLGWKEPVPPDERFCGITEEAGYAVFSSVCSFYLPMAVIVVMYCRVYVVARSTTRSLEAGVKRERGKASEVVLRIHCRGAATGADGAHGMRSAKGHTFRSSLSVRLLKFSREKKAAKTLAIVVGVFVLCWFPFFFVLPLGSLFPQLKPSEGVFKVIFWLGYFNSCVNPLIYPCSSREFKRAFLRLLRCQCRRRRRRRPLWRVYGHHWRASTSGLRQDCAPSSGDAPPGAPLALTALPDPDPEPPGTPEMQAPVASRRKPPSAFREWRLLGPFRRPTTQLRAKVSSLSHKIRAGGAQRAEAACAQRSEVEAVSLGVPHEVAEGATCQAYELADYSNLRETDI

CYP2D6 = CYP2D6 (Homo sapiens, UniProt P10635); experiment: Inhibition of CYP2D6 (unknown origin) at 10 uM relative to control; type: ADME
[11] = target: Beta-1 adrenergic receptor (Homo sapiens, UniProt P08588); experiment: Intrinsic activity at recombinant human beta1 adrenergic receptor assessed as accumulation of cyclic AMP after 30 mins relative to isoproterenol; details: 0.5 h
Chain of Beta-1 adrenergic receptor (P08588 whole entry): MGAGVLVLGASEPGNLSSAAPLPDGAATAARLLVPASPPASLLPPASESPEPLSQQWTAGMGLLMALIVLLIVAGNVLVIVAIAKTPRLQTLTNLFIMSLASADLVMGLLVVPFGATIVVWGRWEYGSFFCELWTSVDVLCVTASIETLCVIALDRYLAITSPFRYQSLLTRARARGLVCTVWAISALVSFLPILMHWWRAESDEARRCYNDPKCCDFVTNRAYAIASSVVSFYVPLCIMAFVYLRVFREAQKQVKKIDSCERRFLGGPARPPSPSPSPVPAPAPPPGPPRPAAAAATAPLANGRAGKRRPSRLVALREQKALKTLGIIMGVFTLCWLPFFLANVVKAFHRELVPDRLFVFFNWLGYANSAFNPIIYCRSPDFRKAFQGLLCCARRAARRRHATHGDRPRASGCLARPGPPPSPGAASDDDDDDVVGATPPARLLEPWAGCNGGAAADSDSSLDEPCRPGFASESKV

Chain of Beta-2 adrenergic receptor (P07550 whole entry): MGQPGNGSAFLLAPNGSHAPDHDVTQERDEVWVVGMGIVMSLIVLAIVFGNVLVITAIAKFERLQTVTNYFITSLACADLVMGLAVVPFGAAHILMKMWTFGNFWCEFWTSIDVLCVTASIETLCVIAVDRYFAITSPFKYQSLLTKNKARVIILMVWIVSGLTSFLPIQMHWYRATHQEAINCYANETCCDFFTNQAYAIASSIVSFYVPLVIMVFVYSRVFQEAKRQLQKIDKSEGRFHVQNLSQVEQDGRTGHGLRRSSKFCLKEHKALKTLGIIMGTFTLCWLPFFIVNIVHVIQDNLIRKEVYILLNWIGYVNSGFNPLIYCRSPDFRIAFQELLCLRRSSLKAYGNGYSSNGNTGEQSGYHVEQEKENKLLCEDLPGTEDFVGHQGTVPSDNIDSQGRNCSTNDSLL
Chain of CYP2D6 (P10635 whole entry): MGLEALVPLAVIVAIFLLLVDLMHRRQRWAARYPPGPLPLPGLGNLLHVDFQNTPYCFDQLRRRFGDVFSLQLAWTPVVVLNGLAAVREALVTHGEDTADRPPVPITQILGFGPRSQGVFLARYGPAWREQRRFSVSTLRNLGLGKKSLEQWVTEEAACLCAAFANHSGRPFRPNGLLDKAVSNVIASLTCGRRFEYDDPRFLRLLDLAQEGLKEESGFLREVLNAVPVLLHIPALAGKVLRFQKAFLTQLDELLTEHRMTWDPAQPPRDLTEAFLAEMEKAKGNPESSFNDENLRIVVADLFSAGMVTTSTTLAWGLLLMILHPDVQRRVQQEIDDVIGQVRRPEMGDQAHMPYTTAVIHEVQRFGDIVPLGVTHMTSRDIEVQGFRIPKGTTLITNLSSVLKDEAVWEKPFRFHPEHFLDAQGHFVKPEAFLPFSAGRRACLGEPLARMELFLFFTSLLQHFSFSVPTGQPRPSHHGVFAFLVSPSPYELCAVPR
Chain of Beta-3 adrenergic receptor (P13945 whole entry): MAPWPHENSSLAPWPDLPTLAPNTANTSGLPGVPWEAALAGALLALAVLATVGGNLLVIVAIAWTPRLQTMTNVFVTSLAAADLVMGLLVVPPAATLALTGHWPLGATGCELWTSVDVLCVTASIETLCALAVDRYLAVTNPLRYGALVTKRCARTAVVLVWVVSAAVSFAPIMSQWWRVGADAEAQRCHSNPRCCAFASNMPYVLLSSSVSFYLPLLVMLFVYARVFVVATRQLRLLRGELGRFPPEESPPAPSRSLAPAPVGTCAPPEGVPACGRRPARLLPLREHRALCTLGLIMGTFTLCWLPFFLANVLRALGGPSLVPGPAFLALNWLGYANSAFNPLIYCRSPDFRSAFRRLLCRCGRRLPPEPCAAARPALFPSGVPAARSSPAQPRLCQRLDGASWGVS

For `Cc1n[nH]c2cc(OCCNC[C@H](O)c3cccc(NS(=O)(=O)C4CCC4)c3)ccc12`, which Activity (Rattus norvegicus [1]) is on record?
The Activity was 5.8%.

What about the Papp at 1 h, 50 µM [2] of the same compound?
Its Papp at 1 h, 50 µM is 5 ×10⁻⁶ cm/s.

And the inhibition at 10 µM (CYP1A2)?
The inhibition at 10 µM was under 34%.

And the solubility at 18 h [3]?
Its solubility at 18 h is 299 µM (≈ 133 µg/mL).

What about the CLint scaled at 0.5 µM [4] of the same compound?
The CLint scaled at 0.5 µM was 52 mL/min/kg.

What about the EC50 [5] of the same compound?
Its EC50 is 0.018 µM.

What about the EC50 [6] of the same compound?
The EC50 was over 10 µM.

What about the solubility at 18 h [7] of the same compound?
Its solubility at 18 h is 278 µM (≈ 124 µg/mL).

What about the Emax at 0.5 h [8] of the same compound?
Its Emax at 0.5 h is 4%.

And the Activity (Rattus norvegicus [9])?
Its Activity is 0.9%.

What about the EC50 [10] of the same compound?
Its EC50 is over 10 µM.

And the inhibition at 10 µM (CYP2D6)?
The inhibition at 10 µM was under 34%.

What about the Intrinsic activity [11] of the same compound?
The Intrinsic activity was 4%.
